The record followed here is ChEMBL document CHEMBL3259774, “Antimycobacterial activity of chiral aminoalcohols with camphane scaffold” (Eur J Med Chem, 2014).

In brackets after ≈: the same amount, converted by molar mass.

This assay relates to Mycobacterium tuberculosis. As to the kind of experiment: Antimycobacterial activity against rifampicin and isoniazid-resistant Mycobacterium tuberculosis 43 assessed as growth inhibition. The assay is classed as functional. The gist of the method:
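MDR strain 43, resistant to rifampicin and isoniazid, was a clinical isolate from an HIV-negative Bulgarian adult with pulmonary TB. Tested by the Canetti proportion method on Löwenstein–Jensen medium, with compound in DMSO added before coagulation. Colonies were compared with drug-free control as percent inhibition. MIC is the lowest concentration giving complete inhibition (0% growth).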

For `CC1(C)[C@@H]2CC[C@@]1([C@H](O)CN1CCN(c3ccc(Cl)cc3)CC1)C(=O)C2`, the MIC was found to be 0.27 µM (≈ 0.102 µg/mL).

On to `CC1(C)[C@@H]2CC[C@@]1([C@H](O)CN1CCN(c3ccc(F)cc3)CC1)C(=O)C2`, for which the minimum inhibitory concentration (MIC) came out at 0.55 µM (≈ 0.198 µg/mL).

For the compound `CC1CCN(C[C@@H](O)[C@]23CC[C@H](CC2=O)C3(C)C)CC1`, the MIC worked out at 0.72 µM (≈ 0.201 µg/mL).

`CC1(C)[C@@H]2CC[C@@]1([C@@H](O)CN1CCOCC1)C(=O)C2`: the MIC was above 18.7 µM.

With `CC1(C)[C@@H]2CC[C@@]1([C@@H](O)CN1CCN(c3ccc(F)cc3)CC1)C(=O)C2`, the MIC was 0.55 µM (≈ 0.198 µg/mL).

Regarding `CC1(C)[C@@H]2CC[C@@]1([C@@H](O)CN1CCCCC1)C(=O)C2`, the minimal inhibitory concentration (MIC) is 18.9 µM (≈ 5.02 µg/mL).

Usually MIC stands for the lowest concentration found to suppress growth.
